The format of series [1] is in vitro ADME. Particulars: Protocol 1, pig skin, 30 min exposure, infinite dose, mean (%CV). In outline:
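Pig skin was shaved, trimmed to 2–3 mm and defatted, then mounted as 32 mm discs in Franz cells over 9 g l–1 NaCl and equilibrated 1 h at 32°C with stirring. Infinite dose (350 μl cm–2), 30 min exposure, excess removed, then 15 weighed tape strips over 18 mm, extracted with methanol. HSC came from TEWL; depth profiles were fitted to Fick's 2nd-law solution for KSC/v and DSC/HSC².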

The format of series [2] is in vitro ADME, human.
Series [3] is classed as in vitro ADME, human. Particulars: Protocol 2B; for Jss (steady state flux through the SC) / kp (permeation coefficient) / Mass balance / tlag (lag time): human SC; for Mass balance: 22 h; for tlag (lag time): from non-linear regression of cumulative amount penetrated vs. time. In outline: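 Isolated SC on 0.22 μm SuPor membrane, thickness by digital micrometer; flow-through cells at 32°C, stirred, receptor DPBS+ at 25 μl/min, equilibrated ≥30 min before dosing; 22 h occluded incubation; donor sampled pre/post; SC dissolved in 1M NaOH, radioactivity counted with washes for mass balance. Jss from earliest linear slope, membrane-corrected; kp = Jss/C; KSC/v·HSC and DSC/HSC² by non-linear Fick's-second-law fit of cumulative absorbed vs time.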

The mark [4] stands for this setting: Protocol 1, human skin, 30 min exposure, infinite dose, mean (%CV).
Setting [5] is: human skin, Equation (10) non-linear regression, mean (%CV).

This note sets out measurements from paper PMC5484360 (Journal of Applied Toxicology, 2017).

Like-named read-outs stand apart in the source and are kept apart here.

Take `CCOc1ccc2ccc(=O)oc2c1` [7‐Ethoxycoumarin]: the “DSC/HSC ^2” value is on record as 0.10 (44%) h^‐1 in series [1], 0.030 (55%) h^‐1 in series [2] (setting [4]) and 0.078 (26%) h^‐1 in series [3] (setting [5]). For the same compound, the KSC/v is reported as 89.5 (4.6%) in series [1]; 89.5 in series [1] (listed as 7‐EC); 39.5 (19%) in series [2] (setting [4]); 39.5 in series [2] (Protocol 1, human skin, 30 min exposure, infinite dose, mean (%CV), listed as 7‐EC); 34.5 ± 6.4 in series [2] (Protocol 1, single human donor in duplicate, 30 min exposure); 46.0 ± 1.4 in series [2] (Protocol 1, single human donor in duplicate, 90 min exposure). Also, the KSC/v in series [3] (setting [5]) was 0.019 (34%). Further, the “Jss (steady state flux through the SC)” value in series [3] came out at 225 ng/cm^2. In addition, the “kp (permeation coefficient)” value in series [3] is 0.000342 ± 0.000678 cm/h. In addition, the Mass balance in series [3] is given as 97.3 ± 1.4%. Moreover, the “tlag (lag time)” value in series [3] is 0.001 ± 0.004 h.
Turning to `Cn1c(=O)c2c(ncn2C)n(C)c1=O` [Caffeine], the KSC/v in series [1] was 1.27 (31%); in series [1] (listed as caffeine), 1.27; in series [2] (setting [4]), 2.68 (20%); in series [2] (Protocol 1, human skin, 30 min exposure, infinite dose, mean (%CV), listed as caffeine) it was 2.68; in series [3] (setting [5]), 2.63 (70%). Besides, the “Jss (steady state flux through the SC)” value in series [3] came out at 1261429 ng/cm^2. Also, in series [3], the “kp (permeation coefficient)” value was found to be 0.000556 ± 0.0004 cm/h. This compound had a Mass balance in series [3] of 99.7 ± 1.3%. In series [3], the “tlag (lag time)” value is on record as 1.82 ± 1.02 h.
Turning to `Oc1cccc(O)c1` [Resorcinol], in series [3], the “Jss (steady state flux through the SC)” value is reported as 2699031 ng/cm^2, the “kp (permeation coefficient)” value stood at 0.00084 ± 0.00048 cm/h, the Mass balance came to 99.2 ± 2.5% and the “tlag (lag time)” value is reported as 2.13 ± 0.16 h.
